Experimental data as given in ChEMBL document CHEMBL1127367, “Antiproliferative properties of polyamine analogues: a structure-activity study” (J Med Chem, 1994).

Legend:
L1210 [1] = assay: Compound level in L1210 cells after 48 hours of incubation at initial concentration of 70 uM is expressed as nmol/10e6 cells; assay type: functional, Mus musculus
How it was run: (§1)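 Murine L1210 leukemia cells were kept in logarithmic growth as a suspension in RPMI-1640 with 10% NuSerum, 2% HEPES-MOPS buffer and 1 mM aminoguanidine, at 37 °C under 5% CO2. Log-phase cells were exposed to the analogue for 48 h. Intracellular analogue content is reported per 10^6 cells.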

L1210 [2] = assay: Compound was evaluated for its impact on spermine levels after 48 hr at concentration 70 uM; assay type: functional, Mus musculus
How it was run: (§2)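 Murine L1210 leukemia cells in log-phase suspension (RPMI-1640, 10% NuSerum, 2% HEPES-MOPS, 1 mM aminoguanidine, 37 °C, 5% CO2) exposed to analogue for 48 h. Cells washed twice in cold RPMI-1640, extracted with 0.6 N perchloric acid, and polyamines quantified by HPLC. Spermine is reported as % of untreated control.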

L1210 [3] = assay: Compound was evaluated for its impact on spermidine levels after 48 hr at concentration 14 uM; assay type: functional, Mus musculus
How it was run: (§3)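 L1210 suspension cultures were grown in RPMI-1640 with 10% NuSerum, 2% HEPES-MOPS and 1 mM aminoguanidine (37 °C, 5% CO2). Log-phase cells were treated for 48 h, then washed twice in cold RPMI-1640 and pelleted. Pellets were extracted with 0.6 N perchloric acid, and supernatants were held at −20 °C until HPLC. Polyamine levels are given as % of untreated controls.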

L1210 [4] = assay: Compound was evaluated for its impact on spermidine levels after 48 hr at concentration 70 uM; assay type: functional, Mus musculus; how it was run: as §3
L1210 [5] = assay: Compound was evaluated for its impact on putrescine (Put) levels after 48 hr at concentration 70 uM; assay type: functional, Mus musculus; how it was run: as §3
L1210 [6] = assay: Inhibition of radiolabeled spermidine uptake into L1210 cells in vitro.; assay type: functional, cell-based, Mus musculus
L1210 [7] = assay: Compound level in L1210 cells after 48 hours of incubation at initial concentration of 14 uM is expressed as nmol/10e6 cells; assay type: functional, Mus musculus; how it was run: as §1
L1210 [8] = assay: Compound was evaluated for its impact on putrescine (Put) levels after 48 hr at concentration 14 uM; assay type: functional, Mus musculus; how it was run: as §3
L1210 [9] = assay: In vitro inhibition of L1210 growth after 48 hours.; assay type: functional, cell-based; conditions: Mus musculus, L1210, 48 h
How it was run: (§4)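 Log-phase L1210 cultures (0.5–1.0 × 10^5 cells/mL) treated with analogue diluted in sterile water and filter-sterilized. After 48 h, cells were reseeded and grown a further 48 h for the 96 h point. Cells counted by Coulter counter. % growth = (treated − inoculum)/(untreated − inoculum) × 100.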

L1210 [10] = assay: In vitro inhibition of L1210 growth after 96 hours.; assay type: functional, cell-based; conditions: Mus musculus, L1210, 96 h; how it was run: as §4
[11] = molecular target: T1, Ornithine decarboxylase (Mus musculus) (UniProt P00860); assay: Inhibition of ornithine decarboxylase (ODC) activity; assay type: functional; design: concentration or dose not given beside the values
T1 sequence (whole entry): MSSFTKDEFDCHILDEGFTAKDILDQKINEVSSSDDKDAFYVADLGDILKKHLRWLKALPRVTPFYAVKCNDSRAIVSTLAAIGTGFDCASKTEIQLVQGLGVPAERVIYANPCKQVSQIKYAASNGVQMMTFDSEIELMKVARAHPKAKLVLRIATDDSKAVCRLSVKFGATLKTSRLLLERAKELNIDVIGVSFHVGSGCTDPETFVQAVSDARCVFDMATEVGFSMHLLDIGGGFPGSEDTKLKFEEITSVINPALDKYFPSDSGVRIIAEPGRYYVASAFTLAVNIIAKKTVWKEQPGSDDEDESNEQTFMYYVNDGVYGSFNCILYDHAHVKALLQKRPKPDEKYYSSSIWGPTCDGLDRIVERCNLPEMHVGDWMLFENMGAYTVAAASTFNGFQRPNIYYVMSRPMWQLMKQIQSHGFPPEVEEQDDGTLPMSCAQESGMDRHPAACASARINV

[12] = molecular target: T2, S-adenosylmethionine decarboxylase proenzyme 1 (Mus musculus) (UniProt P0DMN7); assay: Inhibition of S-Adenosyl-methionine decarboxylase (AdoMetDC) activity; assay type: functional; design: concentration or dose not given beside the values
T2 sequence (whole entry): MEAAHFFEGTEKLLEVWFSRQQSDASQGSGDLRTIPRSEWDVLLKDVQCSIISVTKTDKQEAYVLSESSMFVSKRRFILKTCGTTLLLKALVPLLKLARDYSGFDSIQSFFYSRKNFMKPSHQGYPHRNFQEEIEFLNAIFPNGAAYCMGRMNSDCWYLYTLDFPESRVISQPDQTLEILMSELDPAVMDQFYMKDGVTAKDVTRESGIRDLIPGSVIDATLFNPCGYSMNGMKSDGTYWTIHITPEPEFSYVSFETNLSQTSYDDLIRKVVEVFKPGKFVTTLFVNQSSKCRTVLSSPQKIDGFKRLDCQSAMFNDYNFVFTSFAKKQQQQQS

[13] = molecular target: Spermidine/spermine N(1)-acetyltransferase (SAT) (Mus musculus) (UniProt Q6P8J2+P48026); assay: […] spermidine/spermine N1-Acetyltransferase (SSAT) activity; assay type: functional; design: concentration or dose not given beside the values
Chain of Spermidine/spermine N(1)-acetyltransferase (SAT) (Mus musculus) (P48026 whole entry, looked up): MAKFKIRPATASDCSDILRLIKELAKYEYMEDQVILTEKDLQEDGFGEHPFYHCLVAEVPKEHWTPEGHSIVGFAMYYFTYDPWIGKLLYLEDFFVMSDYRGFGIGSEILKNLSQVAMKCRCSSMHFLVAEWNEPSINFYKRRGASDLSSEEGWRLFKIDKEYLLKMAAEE
Chain of Spermidine/spermine N(1)-acetyltransferase (SAT) (Mus musculus) (Q6P8J2 whole entry, looked up): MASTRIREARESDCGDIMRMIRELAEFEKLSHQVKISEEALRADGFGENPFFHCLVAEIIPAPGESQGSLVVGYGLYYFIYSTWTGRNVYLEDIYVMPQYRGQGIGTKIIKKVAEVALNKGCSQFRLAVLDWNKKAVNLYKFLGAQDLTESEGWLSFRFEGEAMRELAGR

L1210 [14] = assay: Compound was evaluated for its impact on spermine levels after 48 hr at concentration 14 uM; assay type: functional, Mus musculus; how it was run: as §2
L1210 [15] = assay: Compound was evaluated for its impact on spermidine levels after 48 hr at concentration 0.4 uM; assay type: functional, Mus musculus; how it was run: as §3
L1210 [16] = assay: Compound was evaluated for its impact on spermidine levels after 48 hr at concentration 10 uM; assay type: functional, Mus musculus; how it was run: as §3
L1210 [17] = assay: Compound was evaluated for its impact on spermidine levels after 48 hr at concentration 2 uM; assay type: functional, Mus musculus; how it was run: as §3
L1210 [18] = assay: Compound was evaluated for its impact on spermine levels after 48 hr at concentration 0.4 uM; assay type: functional, Mus musculus; how it was run: as §2
L1210 [19] = assay: Compound was evaluated for its impact on spermine levels after 48 hr at concentration 10 uM; assay type: functional, Mus musculus; how it was run: as §2
L1210 [20] = assay: Compound was evaluated for its impact on spermine levels after 48 hr at concentration 2 uM; assay type: functional, Mus musculus; how it was run: as §2
L1210 [21] = assay: Compound was evaluated for its impact on putrescine (Put) levels after 48 hr at concentration 0.4 uM; assay type: functional, Mus musculus; how it was run: as §3
L1210 [22] = assay: Compound was evaluated for its impact on putrescine (Put) levels after 48 hr at concentration 10 uM; assay type: functional, Mus musculus; how it was run: as §3
L1210 [23] = assay: Compound was evaluated for its impact on putrescine (Put) levels after 48 hr at concentration 2 uM; assay type: functional, Mus musculus; how it was run: as §3
L1210 [24] = assay: Compound was evaluated for its impact on spermidine levels after 48 hr at concentration 100 uM; assay type: functional, Mus musculus
L1210 [25] = assay: Compound was evaluated for its impact on spermidine levels after 48 hr at concentration 20 uM; assay type: functional, Mus musculus; how it was run: as §3
L1210 [26] = assay: Compound was evaluated for its impact on spermine […] levels after 48 hr at concentration 100 uM; assay type: functional, Mus musculus; how it was run: as §3
L1210 [27] = assay: Compound was evaluated for its impact on spermine […] levels after 48 hr at concentration 20 uM; assay type: functional, Mus musculus; how it was run: as §3
L1210 [28] = assay: Compound was evaluated for its impact on putrescine (Put) levels after 48 hr at concentration 100 uM; assay type: functional, Mus musculus
L1210 [29] = assay: Compound was evaluated for its impact on putrescine (Put) levels after 48 hr at concentration 20 uM; assay type: functional, Mus musculus; how it was run: as §3
L1210 [30] = assay: Compound level in L1210 cells after 48 hours of incubation at initial concentration of 10 uM is expressed as nmol/10e6 cells; assay type: functional, Mus musculus; how it was run: as §1
L1210 [31] = assay: Compound was evaluated for its impact on spermidine levels after 48 hr at concentration 0.3 uM; assay type: functional, Mus musculus; how it was run: as §3
L1210 [32] = assay: Compound was evaluated for its impact on spermidine levels after 48 hr at concentration 1.5 uM; assay type: functional, Mus musculus; how it was run: as §3
L1210 [33] = assay: Compound was evaluated for its impact on spermine levels after 48 hr at concentration 0.3 uM; assay type: functional, Mus musculus; how it was run: as §3
L1210 [34] = assay: Compound was evaluated for its impact on spermine levels after 48 hr at concentration 1.5 uM; assay type: functional, Mus musculus; how it was run: as §2
L1210 [35] = assay: Compound was evaluated for its impact on putrescine (Put) levels after 48 hr at concentration 0.3 uM; assay type: functional, Mus musculus; how it was run: as §3
L1210 [36] = assay: Compound level in L1210 cells after 48 hours of incubation at initial concentration of 0.3 uM is expressed as nmol/10e6 cells; assay type: functional, Mus musculus; how it was run: as §1
L1210 [37] = assay: Compound level in L1210 cells after 48 hours of incubation at initial concentration of 1.5 uM is expressed as nmol/10e6 cells; assay type: functional, Mus musculus; how it was run: as §1
L1210 [38] = assay: Compound was evaluated for its impact on putrescine (Put) levels after 48 hr at concentration 1.5 uM; assay type: functional, Mus musculus; how it was run: as §3
L1210 [39] = assay: Compound level in L1210 cells after 48 hours of incubation at initial concentration of 500 uM is expressed as nmol/10e6 cells; assay type: functional, Mus musculus; design: unit: nmol/10^6 cells
L1210 [40] = assay: Compound was evaluated for its impact on spermine […] levels after 48 hr at concentration 10 uM; assay type: functional, Mus musculus; how it was run: as §3
L1210 [41] = assay: Compound was evaluated for its impact on spermine levels after 48 hr at concentration 100 uM; assay type: functional, Mus musculus
L1210 [42] = assay: Compound level in L1210 cells after 48 hours of incubation at initial concentration of 100 uM is expressed as nmol/10e6 cells; assay type: functional, Mus musculus; design: unit: nmol/10^6 cells
[43] = molecular target: T1, Ornithine decarboxylase (Mus musculus); assay: Effect of compound on ornithine decarboxylase (ODC) activity expressed as percent of untreated control for ODC (1 uM at 4 h(or 48h))
How it was run: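 L1210 cells exposed to 1 μM analogue for 4 h, or for 48 h in some cases. ODC activity measured as 14CO2 released from [14C]carboxyl-labeled L-ornithine and expressed as % of untreated control.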

Row | IC50 (L1210 [9]) | IC50 (L1210 [10]) | Activity [11] | Activity [12] | Activity [13] | Compound | Ki (L1210 [6]) | Polyamine (L1210 [16]) | Polyamine (L1210 [19]) | Polyamine (L1210 [22]) | Polyamine (L1210 [24]) | Polyamine (L1210 [28]) | other results
1 | 14 µM | 0.17 µM | 3% | 41% | 110% | CCNCCCCNCCCCNCCCCN | 1.1 µM | – | – | – | – | – | Activity (L1210 [1]): 3.22; Polyamine (L1210 [2]): 26%; Polyamine (L1210 [3]): 0%; Polyamine (L1210 [4]): 0%; Polyamine (L1210 [5]): 0%; Activity (L1210 [7]): 2.99; Polyamine (L1210 [8]): 0%; Polyamine (L1210 [14]): 26%
2 | 0.4 µM | 0.03 µM | 79% | 81% | – | CCNCCCCNCCCCNCCCCNC(C)(C)C | 3 µM | 10% | 77% | 0% | – | – | Polyamine (L1210 [15]): 96%; Polyamine (L1210 [17]): 68%; Polyamine (L1210 [18]): 75%; Polyamine (L1210 [20]): 63%; Polyamine (L1210 [21]): 133%; Polyamine (L1210 [23]): 78%
3 | 20 µM | 0.06 µM | 90% | 78% | 130% | CC(C)NCCCCNCCCCNCCCCNC(C)C | 8.1 µM | – | – | – | 7% | 0% | Polyamine (L1210 [25]): 17%; Polyamine (L1210 [26]): 67%; Polyamine (L1210 [27]): 83%; Polyamine (L1210 [29]): 0%
4 | 0.2 µM | 0.07 µM | 7% | 41% | 140% | CCNCCCCNCCCCNCCCCNCC [DIETHYLHOMOSPERMINE] | 1.4 µM | 0% | 61% | 0% | – | – | Activity (L1210 [30]): 2.94
5 | 0.3 µM | 0.08 µM | 5% | 37% | 370% | CCNCCCCNCCCCNCCCNCC | 8 µM | – | – | – | – | – | Polyamine (L1210 [31]): 47%; Polyamine (L1210 [32]): 0%; Polyamine (L1210 [33]): 65%; Polyamine (L1210 [34]): 18%; Polyamine (L1210 [35]): 40%; Activity (L1210 [36]): 0.27; Activity (L1210 [37]): 0.64; Polyamine (L1210 [38]): 0%
6 | > 100 µM | 2 µM | – | 42% | 1500% | CCNCCCNCCCNCCCNCC [BIS(ETHYL)NORSPERMINE] | 17 µM | 14% | – | 30% | 6% | 0% | Activity (L1210 [39]): 1.59; Polyamine (L1210 [40]): 31%; Polyamine (L1210 [41]): 30%; Activity (L1210 [42]): 2.44; Activity [43]: 10%
